Experimental data gathered from unrelated publications.
Compare with care: the assays were run in different laboratories.
Target: Serine/threonine-protein kinase DCLK3 (DCLK3, Homo sapiens, UniProt Q9C098)
One construct used (Q9C098 1-648): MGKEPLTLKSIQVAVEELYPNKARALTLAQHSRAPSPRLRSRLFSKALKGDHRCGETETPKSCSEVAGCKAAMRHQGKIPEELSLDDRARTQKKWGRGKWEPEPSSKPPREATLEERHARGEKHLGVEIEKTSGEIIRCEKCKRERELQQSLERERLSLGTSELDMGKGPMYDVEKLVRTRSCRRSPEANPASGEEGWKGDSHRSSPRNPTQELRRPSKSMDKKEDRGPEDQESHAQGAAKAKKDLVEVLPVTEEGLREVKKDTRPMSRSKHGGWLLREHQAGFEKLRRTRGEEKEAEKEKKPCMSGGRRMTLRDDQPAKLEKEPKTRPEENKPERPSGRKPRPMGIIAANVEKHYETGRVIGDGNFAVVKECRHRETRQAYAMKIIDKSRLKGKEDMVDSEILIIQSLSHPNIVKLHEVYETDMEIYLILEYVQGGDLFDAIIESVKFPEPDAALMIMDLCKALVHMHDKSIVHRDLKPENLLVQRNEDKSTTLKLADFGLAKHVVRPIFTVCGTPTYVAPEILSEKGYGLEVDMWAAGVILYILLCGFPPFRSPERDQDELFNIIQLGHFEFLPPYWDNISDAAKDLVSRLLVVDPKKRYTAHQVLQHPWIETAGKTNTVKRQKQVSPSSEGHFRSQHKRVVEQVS

| Compound | test | setting | endpoint | value |
| --- | --- | --- | --- | --- |
| COc1cc(-c2cn(C3CCc4ccccc4N(CC(F)(F)F)C3=O)nn2)ccc1-n1ccc(C)n1 (stereo not drawn) | cell-free assay, competition with immobilised ligand | 1 µM | remaining binding | 100% |
| Cc1ccc(C(=O)Nc2ccc(CN3CCN(C)CC3)c(C(F)(F)F)c2)cc1C#Cc1cnc2cccnn12 | enzyme activity, inhibitor | 23.5 nM | remaining activity | 100% |
| Cc1ccc(NC(=O)c2ccc(C)c(C(F)(F)F)c2)cc1C#Cc1nn(C2CCC(O)CC2)c2ncnc(N)c12 (stereo not drawn) | cell-free assay | 10 µM | remaining signal | 101% |
| CN1CC(Oc2cnc(C#N)cc2-c2ccn3nc(NC(=O)C4CC4)cc3c2)C1 | enzyme activity, inhibitor | 1 µM | inhibition | -4% |
| COc1ccc2c(O[C@@H]3C[C@H]4C(=O)N[C@]5(C(=O)O)CC5/C=C\CCCCC[C@H](NC(=O)OC5CCCC5)C(=O)N4C3)cc(-c3csc(NC(=O)C(C)C)n3)nc2c1C (stereo partly drawn) | cell-free assay, competition with immobilised ligand | 1 µM | remaining binding | 96% |
| Cc1cc(NC(=O)c2cccc3cc(-c4cccc5[nH]nc(N)c45)ccc23)ccc1F | enzyme activity, inhibitor | 0.1 µM | activity vs control | 110% |
| COc1cc(Cl)c(C(=O)N[C@@H](CN[C@H]2CC[C@@H](N)CC2)Cc2ccc(C#N)cc2)cc1-c1ccc(CN[C@H](C)c2ccc(C)cc2)o1 | enzyme activity, inhibitor | 1 µM | remaining activity | 89% |
| Cc1cnc(NC2CCOCC2)nc1-n1cnc(C(=O)NC(CN)c2cc(F)cc(Cl)c2)c1 (stereo not drawn) | enzyme activity, inhibitor, radiometric | 1 µM | remaining activity | 56% |
| Nc1ncnc2occ(-c3ccc(NC(=O)Nc4cc(C(F)(F)F)ccc4F)cc3)c12 | cell-free assay, inhibitor | 20 µM | remaining signal | 24% |
